In ChEMBL document CHEMBL3272325, “Structure-activity relationships of dimeric Catharanthus alkaloids. 1. Deacetylvinblastine amide (vindesine) sulfate” (J Med Chem, 1978):

Legend:
[1] = system: Blood; test: Biodistribution in po dosed rat blood using [3H]-labeled drug relative to Iv dosing; format: ADME, organism-based; conditions: in vivo
[2] = Antitumor activity against mouse Ridgeway osteogenic sarcoma cells allografted in mouse at 0.5 to 0.7 mg/kg/day, ip; format: functional; conditions: route intraperitoneal
Method in brief: (§1)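 Sulfate salts given ip on days 1-9 against ROS and GLS in mice; tumor growth scored as percent inhibition versus controls (+++ = 75-100%, ++ = 50-75%, ± = under 25%).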

[3] = Antitumor activity against mouse Gardner lymphosarcoma cell allografted in mouse at 0.5 to 0.7 mg/kg/day, ip; format: functional; conditions: route intraperitoneal; method in brief: as §1
[4] = Acute toxicity in ip dosed mouse; format: organism-based; conditions: in vivo
[5] = Antitumor activity against mouse Ridgeway osteogenic sarcoma cells allografted in mouse at 0.5 to 0.8 mg/kg/day, ip; format: functional; conditions: route intraperitoneal; method in brief: as §1
[6] = Antitumor activity against mouse Gardner lymphosarcoma cell allografted in mouse at 0.5 to 0.8 mg/kg/day, ip; format: functional; conditions: route intraperitoneal; method in brief: as §1
[7] = system: P388; test: Antitumor activity against mouse P388 cells allografted in mouse assessed as increase in life span at 0.18 mg/kg/day, ip administered from day 1 to day 9 relative to untreated control; format: functional; conditions: route intraperitoneal
Method in brief: (§2)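 P388 ascites implanted ip in mice, 10 animals per group. Sulfate salts given ip either daily on days 1-9 or as a single dose on day 1. Median life span was calculated using all deaths and survivors. Percent increase in life span was taken over untreated controls. The highest nontoxic dose was noted.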

[8] = system: P388; test: Antitumor activity against mouse P388 cells allografted in mouse assessed as increase in life span at 9 mg/kg/day, ip after 1 day; format: functional; conditions: 24 h, route intraperitoneal; method in brief: as §2
[9] = system: P388; test: Antitumor activity against mouse P388 cells allografted in mouse assessed as increase in life span at 6 mg/kg/day, ip after 1 day; format: functional; conditions: 24 h, route intraperitoneal; method in brief: as §2
[10] = system: P388; test: Antitumor activity against mouse P388 cells allografted in mouse assessed as increase in life span at 4 mg/kg/day, ip after 1 day; format: functional; conditions: 24 h, route intraperitoneal; method in brief: as §2
[11] = system: P388; test: Antitumor activity against mouse P388 cells allografted in mouse assessed as increase in life span at 1.8 mg/kg/day, ip after 1 day; format: functional; conditions: 24 h, route intraperitoneal; method in brief: as §2
[12] = system: P388; test: Antitumor activity against mouse P388 cells allografted in mouse assessed as increase in life span at 1.7 mg/kg/day, ip after 1 day; format: functional; conditions: 24 h, route intraperitoneal; method in brief: as §2
[13] = Toxicity in ip dosed mouse allografted with mouse p388 cells administered from day 1 to day 9; format: organism-based; conditions: in vivo, read-out: MNTD; method in brief: as §2
[14] = Toxicity in ip dosed mouse allografted with mouse p388 cells after 1 day; format: organism-based; conditions: in vivo, read-out: MNTD; method in brief: as §2
[15] = Antitumor activity against mouse Ridgeway osteogenic sarcoma cells allografted in mouse at 0.3 to 0.4 mg/kg/day, ip; format: functional; conditions: route intraperitoneal
Method in brief: (§3)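 Ridgeway osteogenic sarcoma and Gardner lymphosarcoma in mice, with sulfate salts given ip daily on days 1-9. Tumor growth inhibition versus controls scored in bands: +++ = 75-100%, ++ = 50-75%, ± = under 25%.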

[16] = Antitumor activity against mouse Gardner lymphosarcoma cell allografted in mouse at 0.3 to 0.4 mg/kg/day, ip; format: functional; conditions: route intraperitoneal; method in brief: as §3
[17] = Antitumor activity against mouse P1534(J) cells allografted in mouse assessed as tumor growth inhibition at 0.2 mg/kg/day, ip administered from day 1 to day 9 relative to unreated control; format: functional; conditions: P1534J, route intraperitoneal, read-out: TGI
Method in brief: (§4)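 P1534(J) leukemia implanted subcutaneously in mice. Sulfate salts given ip daily on days 1-9. Read-out was percent inhibition of tumor growth relative to untreated controls. The highest nontoxic dose was recorded.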

[18] = Antitumor activity against mouse P1534(J) cells allografted in mouse assessed as tumor growth inhibition at 0.1 mg/kg/day, ip administered from day 1 to day 9 relative to unreated control; format: functional; conditions: P1534J, route intraperitoneal, read-out: TGI; method in brief: as §4
[19] = Toxicity in ip dosed mouse allografted with mouse P1534(J) cells administered from day 1 to day 9; format: organism-based; conditions: in vivo, read-out: MNTD; method in brief: as §4
[20] = system: P388; test: Antitumor activity against mouse P388 cells allografted in mouse assessed as increase in life span at 0.6 mg/kg/day, ip administered from day 1 to day 9 relative to untreated control; format: functional; conditions: route intraperitoneal; method in brief: as §2
[21] = system: P388; test: Antitumor activity against mouse P388 cells allografted in mouse assessed as increase in life span at 0.4 mg/kg/day, ip administered from day 1 to day 9 relative to untreated control; format: functional; conditions: route intraperitoneal; method in brief: as §2
[22] = system: P388; test: Antitumor activity against mouse P388 cells allografted in mouse assessed as increase in life span at 0.27 mg/kg/day, ip administered from day 1 to day 9 relative to untreated control; format: functional; conditions: route intraperitoneal; method in brief: as §2
[23] = system: B16; test: Antitumor activity against mouse B16 cells allografted in C57Bl/6 mouse assessed as mean survival time at 0.9 mg/kg/day, ip administered on day 1, 5 and 9 (reference value: 24.6 days); format: functional; conditions: route intraperitoneal
[24] = system: B16; test: Antitumor activity against mouse B16 cells allografted in C57Bl/6 mouse assessed as mean survival time at 1.2 mg/kg/day, ip administered on day 1, 5 and 9 (reference value: 24.6 days); format: functional; conditions: route intraperitoneal
[25] = system: B16; test: Antitumor activity against mouse B16 cells allografted in C57Bl/6 mouse assessed as mean survival time at 0.6 mg/kg/day, ip administered on day 1, 5 and 9 (reference value: 24.6 days); format: functional; conditions: route intraperitoneal
[26] = system: B16; test: Antitumor activity against mouse B16 cells allografted in C57Bl/6 mouse assessed as mean survival time at 0.3 mg/kg/day, ip administered on day 1, 5 and 9 (reference value: 24.6 days); format: functional; conditions: route intraperitoneal
[27] = system: B16; test: Antitumor activity against mouse B16 cells allografted in C57Bl/6 mouse assessed as mean survival time at 0.15 mg/kg/day, ip administered on day 1, 5 and 9 (reference value: 24.6 days); format: functional; conditions: route intraperitoneal
[28] = system: B16; test: Antitumor activity against mouse B16 cells allografted in C57Bl/6 mouse assessed as increase in life span at 0.9 mg/kg/day, ip administered on day 1, 5 and 9 measured for 61 days relative to control; format: functional; conditions: route intraperitoneal
Method in brief: (§5)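 C57BL/6 mice implanted ip with 0.5 mL of B16 melanoma brei. Alkaloid sulfate salts given ip on days 1, 5, 9 or on days 5, 9, 13. Percent increase in life span measured against controls; experiment ended at 61 days.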

[29] = system: B16; test: Antitumor activity against mouse B16 cells allografted in C57Bl/6 mouse assessed as increase in life span at 1.2 mg/kg/day, ip administered on day 1, 5 and 9 measured for 61 days relative to control; format: functional; conditions: route intraperitoneal
[30] = system: B16; test: Antitumor activity against mouse B16 cells allografted in C57Bl/6 mouse assessed as increase in life span at 0.6 mg/kg/day, ip administered on day 1, 5 and 9 measured for 61 days relative to control; format: functional; conditions: route intraperitoneal; method in brief: as §5
[31] = system: B16; test: Antitumor activity against mouse B16 cells allografted in C57Bl/6 mouse assessed as increase in life span at 0.3 mg/kg/day, ip administered on day 1, 5 and 9 measured for 61 days relative to control; format: functional; conditions: route intraperitoneal; method in brief: as §5
[32] = system: B16; test: Antitumor activity against mouse B16 cells allografted in C57Bl/6 mouse assessed as increase in life span at 0.15 mg/kg/day, ip administered on day 1, 5 and 9 measured for 61 days relative to control; format: functional; conditions: route intraperitoneal; method in brief: as §5
[33] = system: B16; test: Antitumor activity against mouse B16 cells allografted in C57Bl/6 mouse assessed as mean survival time at 1.2 mg/kg/day, ip administered on day 5, […] (reference value: 21.5 days); format: functional; conditions: route intraperitoneal
[34] = system: B16; test: Antitumor activity against mouse B16 cells allografted in C57Bl/6 mouse assessed as mean survival time at 0.6 mg/kg/day, ip administered on day 5, […] (reference value: 21.5 days); format: functional; conditions: route intraperitoneal
[35] = system: B16; test: Antitumor activity against mouse B16 cells allografted in C57Bl/6 mouse assessed as mean survival time at 0.3 mg/kg/day, ip administered on day 5, […] (reference value: 21.5 days); format: functional; conditions: route intraperitoneal
[36] = system: B16; test: Antitumor activity against mouse B16 cells allografted in C57Bl/6 mouse assessed as mean survival time at 0.15 mg/kg/day, ip administered on day 5, […] (reference value: 21.5 days); format: functional; conditions: route intraperitoneal
[37] = system: B16; test: Antitumor activity against mouse B16 cells allografted in C57Bl/6 mouse assessed as increase in life span at 0.9 mg/kg/day, ip administered on day 5, 9 and 13 measured for 61 days relative to control; format: functional; conditions: route intraperitoneal; method in brief: as §5
[38] = system: B16; test: Antitumor activity against mouse B16 cells allografted in C57Bl/6 mouse assessed as increase in life span at 1.2 mg/kg/day, ip administered on day 5, 9 and 13 measured for 61 days relative to control; format: functional; conditions: route intraperitoneal
[39] = system: B16; test: Antitumor activity against mouse B16 cells allografted in C57Bl/6 mouse assessed as increase in life span at 0.6 mg/kg/day, ip administered on day 5, 9 and 13 measured for 61 days relative to control; format: functional; conditions: route intraperitoneal; method in brief: as §5
[40] = system: B16; test: Antitumor activity against mouse B16 cells allografted in C57Bl/6 mouse assessed as increase in life span at 0.3 mg/kg/day, ip administered on day 5, 9 and 13 measured for 61 days relative to control; format: functional; conditions: route intraperitoneal; method in brief: as §5
[41] = system: B16; test: Antitumor activity against mouse B16 cells allografted in C57Bl/6 mouse assessed as increase in life span at 0.15 mg/kg/day, ip administered on day 5, 9 and 13 measured for 61 days relative to control; format: functional; conditions: route intraperitoneal; method in brief: as §5
[42] = system: B16; test: Antitumor activity against mouse B16 cells allografted in C57Bl/6 mouse assessed as mean survival time at 0.9 mg/kg/day, ip administered on day 5, 9 and 13 (reference value: 21.5 days); conditions: route intraperitoneal

**Q.** For CC[C@]1(O)C[C@@H]2CN(CCc3c([nH]c4ccccc34)[C@@](C(=O)OC)(c3cc4c(cc3OC)N(C)[C@H]3[C@@](O)(C(N)=O)[C@H](O)[C@]5(CC)C=CCN6CC[C@]43[C@@H]65)C2)C1 [VINDESINE], which Drug uptake [1] is on record?
**A.** 1%

**Q.** What does the source list for CC[C@]1(O)C[C@H]2CN(CCc3c([nH]c4ccccc34)[C@@](C(=O)OC)(c3cc4c(cc3OC)N(C)[C@H]3[C@@](O)(C(N)=O)[C@H](O)[C@]5(CC)CCCN6CC[C@]43[C@@H]65)C2)C1.O=S(=O)(O)O?
**A.** TGI [2]: 50%; TGI [3]: 50%

**Q.** What does the source list for CC[C@]1(O)C[C@@H]2C[C@](C(=O)OC)(c3cc4c(cc3OC)N(C)[C@H]3[C@@](O)(C(N)=O)[C@H](O)[C@]5(CC)C=CCN6CC[C@]43[C@@H]65)c3[nH]c4ccccc4c3CC[N+]([O-])(C2)C1?
**A.** LD50 [4]: > 10 mg/kg; TGI [5]: 25%; TGI [6]: 25%

**Q.** Which results are given for CC[C@]1(O)C[C@H]2CN(CCc3c([nH]c4ccccc34)[C@@](C(=O)OC)(c3cc4c(cc3OC)N(C)[C@H]3[C@@](O)(C(=O)OC)[C@H](O)[C@]5(CC)C=CCN6CC[C@]43[C@@H]65)C2)C1.O=S(=O)(O)O?
**A.** ILS at 0.18 mg/kg/day [7]: 136%; ILS at 9 mg/kg/day [8]: > 263%; ILS at 6 mg/kg/day [9]: 200%; ILS at 4 mg/kg/day [10]: 218%; ILS at 1.8 mg/kg/day [11]: 159%; ILS at 1.7 mg/kg/day [12]: 154%; MTD [13]: 0.6 mg/kg/day; MTD at 24 h [14]: 9 mg/kg/day; TGI [15]: 50%; TGI [16]: 50%; LD50 [4]: 5.8 mg/kg; inhibition in vivo at 0.2 mg/kg/day [17]: 96%; inhibition in vivo at 0.1 mg/kg/day [18]: 41%; MTD [19]: 0.2 mg/kg/day; ILS at 0.6 mg/kg/day [20]: > 263%; ILS at 0.4 mg/kg/day [21]: > 263%; ILS at 0.27 mg/kg/day [22]: 181%; MST [23]: 45.3 days; MST [24]: 41.5 days; MST [25]: 51.5 days; MST [26]: 49.3 days; MST [27]: 42.1 days; ILS at 0.9 mg/kg/day [28]: 84%; ILS at 1.2 mg/kg/day [29]: 69%; ILS at 0.6 mg/kg/day [30]: 109%; ILS at 0.3 mg/kg/day [31]: 100%; ILS at 0.15 mg/kg/day [32]: 71%; MST [33]: 45.2 days; MST [34]: 41.1 days; MST [35]: 41.1 days; MST [36]: 33.7 days; ILS at 0.9 mg/kg/day [37]: 126%; ILS at 1.2 mg/kg/day [38]: 110%; ILS at 0.6 mg/kg/day [39]: 91%; ILS at 0.3 mg/kg/day [40]: 91%; ILS at 0.15 mg/kg/day [41]: 57%; MST [42]: 48.7 days
